GRIN3A LBD mod: modulators (binders) of human NR3A ligand-binding domain | Tm shift relative to glycine control, % at 25 µM | 2.5% of 340,000 active | NR3A LBD differential scanning fluorimetry, Tm shift; 0% = protein alone, 100% = glycine-bound protein;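 active = melting temperature shift of at least 10% of the positive control shift, at one fixed dose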
T cruzi inh: T. cruzi replication inhibition; T. cruzi beta-gal in NIH3T3, luminescence, 90 h; inhibition, % (test concentration not listed); 1.4% of 300,000 active; AID 1885;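 active = mean inhibition across valid replicates above about 55%, limit read from the data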;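 also: signal also drops with host cell toxicity which is not excluded here; 0% = plate median of DMSO wells and 100% = zero luminescence signal; higher percent means less beta-gal luminescence so fewer parasites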
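Assay system: NIH/3T3 fibroblasts plus reporter T. cruzi. Amount: NIH/3T3 cells, 5,000 per well. Buffer or medium: DMEM, 2% fetal bovine serum. Doses: compound pinned at 50 nL/well, DMSO. Schedule: ≥90 h infection period, 3 h prior cell attachment. Signal: luminescent β-galactosidase signal after 60 min lysis. Read-out: parasite load inhibition, %.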
PREPL inh: inhibitors of human prolyl oligopeptidase-like enzyme PREPL. AID 2751. Q4J6C6. inhibition, % at 5.96 µM. 0.68% of 320,000 active. recombinant PREPL, fluorescence polarization activity-based probe; in the data active = inhibition above about 43%;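 also: 0% = enzyme with DMSO and 100% = wells lacking enzyme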
Target sequence (Q4J6C6 whole entry, looked up): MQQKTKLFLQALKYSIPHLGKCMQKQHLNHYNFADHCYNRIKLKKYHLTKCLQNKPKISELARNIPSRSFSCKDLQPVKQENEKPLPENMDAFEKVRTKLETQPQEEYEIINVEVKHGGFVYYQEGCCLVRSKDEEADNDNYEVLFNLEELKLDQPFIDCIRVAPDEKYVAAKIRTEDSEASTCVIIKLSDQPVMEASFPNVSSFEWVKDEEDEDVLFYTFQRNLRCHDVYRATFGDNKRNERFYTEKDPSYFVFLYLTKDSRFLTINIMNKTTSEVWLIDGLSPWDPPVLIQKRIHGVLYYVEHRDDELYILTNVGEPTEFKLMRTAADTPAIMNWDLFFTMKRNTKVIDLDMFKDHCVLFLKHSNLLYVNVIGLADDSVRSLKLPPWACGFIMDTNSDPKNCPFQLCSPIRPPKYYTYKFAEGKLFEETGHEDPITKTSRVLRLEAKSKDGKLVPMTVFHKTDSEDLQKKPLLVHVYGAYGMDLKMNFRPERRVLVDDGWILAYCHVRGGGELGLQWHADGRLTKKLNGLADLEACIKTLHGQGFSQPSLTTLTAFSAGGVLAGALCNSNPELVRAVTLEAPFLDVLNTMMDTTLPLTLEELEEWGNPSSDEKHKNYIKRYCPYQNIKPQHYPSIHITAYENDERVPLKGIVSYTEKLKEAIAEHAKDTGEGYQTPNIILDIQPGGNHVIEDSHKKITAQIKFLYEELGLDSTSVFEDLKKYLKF
Beta cell apopt: blocks beta cell apoptosis; INS-1E cytokine-induced death, ATP luminescence, 48 h; percent of positive-control rescue, neutral wells zero; protection from apoptosis, % (no concentration beside the values); 0.8% of 300,000 active;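 active = Every replicate reaches about 75%, or at least half do and their mean reaches it too, limit read from the data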;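 also: 0% = cytokine-treated negative control wells and 100% = positive control rescue; higher means more ATP so stronger rescue from cytokine killing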
CHOP inh: CHOP inhibition in unfolded protein response | AID 2732 | 3.8% of 220,000 active | CHO-K1 CHOP-promoter luciferase, tunicamycin-induced, 15-18 h | inhibition, % at 10 µM;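 active = compounds that reduced the stress-induced luciferase reporter signal by more than about 70% of percent inhibition, limit read from the data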;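 also: 0% = tunicamycin plus vehicle and 100% = wells without tunicamycin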
CSC inhib: blocks cancer stem cells. cancer stem cell-like cells viability, luminescence. inhibition, % at 7.5 µM. 1.1% of 300,000 active; in the data active = inhibition above about 75%; tested in HMLE shEcad cells
The depositor's hits bear a star; . = no result shown. In the library only some 6.7% were active in any assay of this set; here they are far more common.

SMILES | GRIN3A LBD mod | T cruzi inh | PREPL inh | Beta cell apopt | CHOP inh | CSC inhib
COc1ccc(NS(=O)(=O)c2cc([N+](=O)[O-])ccc2N/N=C/c2c(C)[nH]c3ccccc23)cc1 | 28* | . | . | . | . | .
CCCCP(=O)(CCCC)Cc1ccccc1 | -2 | 4 | -5 | -2 | 6 | -10
O=C(CSc1ncnc2c1oc1ccccc12)Nc1cccc(C(F)(F)F)c1 | -1 | -14 | 1 | . | 79* | 22
CC(=O)c1sc(N/N=C/c2cccc([N+](=O)[O-])c2)nc1C | -4 | 26 | 12 | 12 | . | 3
CCCCC1=CC2=CC(=O)C(C)(OC(=O)c3ccc(Cl)nc3)C(=O)C2=CO1 (stereo unspecified) | . | -2 | 14 | 2 | . | -4
Nc1ccc2nc(-c3ccc(Cl)cc3)[nH]c2c1 | 1 | -35 | 17 | . | -1 | 21
Cc1ccc(CN(CC(O)COc2cccc3[nH]cc(C)c23)C(C)(C)C)cc1 (stereo unspecified) | -2 | 32 | 8 | -2 | . | 76*
Cc1nc2ccccc2n1Cc1ccccc1 | 0 | -21 | -9 | 5 | . | 18
CC(=O)Nc1ccc2nc(NC(=O)COc3ccccc3Cl)sc2c1 | 20* | -3 | 2 | . | -11 | .
COc1cc2[nH]c(=S)nc(NCc3ccc(Cl)cc3)c2cc1OC | 35* | 23 | 8 | 4 | . | 24
O=C(Nc1cccc(C(F)(F)F)c1)N1CCC(c2nc(-c3ccc(F)cc3)no2)CC1 | 21* | 53 | -50 | 30 | 91* | 28
CCN(CC)c1nc(Nc2ccccc2)nc(Oc2ccc(=O)n(C)n2)n1 | 2 | 18 | -5 | 3 | 71* | 6
O=C(Nc1ccc(C2=NCCN2)cc1)c1ccc(Cl)c(C(=O)Nc2ccc(C3=NCCN3)cc2)c1 | . | -5 | 0 | 1 | 7 | -20
Cc1cc(N2CCCC2=O)cc(C)c1S(=O)(=O)NCCOc1ccc(C(C)(C)C)cc1 | -11 | 14 | 4 | 109* | 78* | 7
O=C1c2cccc(OCC(=O)N3N=C(c4cccs4)CC3c3ccc(F)cc3)c2CCN1Cc1cccnc1 (stereo unspecified) | -8 | 45 | -7 | 2 | 31 | 17
CC(C)COc1ccc(-c2nn(-c3ccccc3)cc2C(=O)Nc2nccs2)cc1 | 10* | 64* | -1 | . | 11 | 27
CCC(O)(CC)C(=O)N(Nc1ccc(C)cc1)c1ccc(C)cc1 | 0 | 7 | -9 | 1 | . | -7
CC(C)CNC(=O)c1ccccc1C(=O)NC1(C(=O)NCC(C)C)CCCC1 | -2 | . | . | . | . | .
NC(N)=N/N=C/c1ccc(OS(=O)(=O)c2ccccc2)cc1 | -2 | 57* | -30 | 58 | -3 | 12
O=C(N/N=C\c1cc(Br)cs1)C1COc2ccccc2O1 (stereo unspecified) | 3 | -8 | -2 | -6 | 80* | .
Cn1cc(CNCc2ccccc2OCC(O)CN2CCc3ccccc3C2)cn1 (stereo unspecified) | 3 | 12 | 36 | -1 | -2 | -4
Cc1onc(-c2ccccc2)c1CNC(=O)Nc1ccc(C(F)(F)F)cc1 | 11* | 56* | -17 | 2 | -2 | 21
CC(C)c1cc(C(N)=O)c(NC(=O)c2cccc(COc3ccc(Cl)cc3)c2)s1 | 16* | 42 | 11 | -3 | 19 | 57
c1ccc2c(-c3nc(C4CCCCC4)no3)cc(-c3ccncc3)nc2c1 | 15* | 52 | 7 | 3 | 33 | .
COc1ccc(N(C(=O)c2snc(C(N)=O)c2N)C(C(=O)NC2CCCCC2)c2ccc(C)o2)cc1 (stereo unspecified) | 3 | 21 | -3 | 8 | . | 2
SMILES | GRIN3A LBD mod | T cruzi inh | PREPL inh | Beta cell apopt | CHOP inh | CSC inhib
Cc1cc(C)nc(OC(=O)c2c(Cl)cc(Cl)cc2Cl)n1 | 0 | 48 | -3 | -1 | 49 | 10
O=C(O)c1cccc(N/N=C/c2sc(N3CCOCC3)nc2-c2ccccc2)c1 | 14* | 0 | 6 | 4 | -165 | 0
Cc1csc(=O)n1CC(=O)OCC(=O)c1ccc(Br)cc1 | 4 | -5 | 2 | . | . | -5
O=C1ON(Cc2ccccc2)C(c2ccccc2)N1c1ccccc1 (stereo unspecified) | -3 | . | . | . | . | .
Cc1ccc(NS(=O)(=O)c2c(C)[nH]c(C)c2C(=O)N2CCCCC2)cc1F | 2 | -8 | -2 | -7 | . | -5
CCCCNS(=O)(=O)c1ccc(Br)cc1N1CCC[C@H]1CO | 0 | . | . | . | . | .
COc1cc2nc(NC(=O)c3ccccc3)sc(=O)c2cc1OC | 42* | -6 | . | . | . | .
O=C(CCl)c1ccc2c(c1)CCN2C(=O)C1CC1 | . | 19 | 13 | -25 | 109* | 51
O=C(Nc1ccc(Cl)cc1)C1=Cc2cc(Cl)ccc2OC1 | 26* | -8 | -4 | -3 | 64 | 8
CCc1ccc(OCC(O)CN2CCC(CN3C(=O)c4cccc5cccc(c45)C3=O)CC2)cc1 (stereo unspecified) | -11 | 56* | -20 | 1 | 94* | 45
COc1ccc(CN(C)C(=O)c2cccc(C(=O)N(C)Cc3ccc(OC)cc3)c2)cc1 | -1 | -2 | 4 | 6 | . | -19
Cc1cccc(/C=N/NC(=O)c2ccncc2)n1 | 0 | 3 | -6 | . | . | -1
CC1CCCCC1NC(=O)CN1C(=O)COc2ccccc21 (stereo unspecified) | -1 | 3 | 15 | 9 | . | -4
CCOC(=O)COc1ccccc1C(=O)c1cnn(-c2ccccc2)c1 | 1 | -12 | 2 | -5 | . | 7
O=C(CSc1nc(-c2cccs2)cc(C(F)(F)F)n1)Nc1cc(OCC(F)(F)F)cc([N+](=O)[O-])c1 | 15* | 7 | -7 | . | 30 | .
COc1cc(Br)cc(CN2CCN(C/C=C/c3ccccc3)CC2)c1O | 1 | 28 | 11 | 0 | 12 | 24
CC(=O)c1ccc(NC(=O)COC(=O)C2CC3C=CC2C3)cc1 (stereo unspecified) | 2 | . | 3 | 3 | . | -24
CC(NC(=O)C(=O)NCCC1=CCCCC1)c1ccccc1 (stereo unspecified) | 1 | 3 | 1 | 14 | 95* | -7
C/C(Cl)=C/Cc1c(C)[nH]c2c(ccc3ccccc32)c1=O | -3 | 24 | 6 | 24 | . | -20
COc1ccc(C(NC(C)=O)c2nccc3cc(OC)c(OC)cc23)cc1OC (stereo unspecified) | 2 | -26 | . | . | . | .
Cc1cc(C)n2nc(SCc3cc(=O)oc4ccc5ccccc5c34)nc2n1 | -3 | 1 | 47* | -4 | 11 | -12
CSc1ccccc1OCc1cc(C(=O)N(C)Cc2nonc2C)no1 | 13* | 8 | 12 | -5 | . | -7
C=CCSc1nc2sc3c(c2c(=O)n1CC)CCC3 | 4 | 2 | 6 | . | . | 26
C=C(C)COc1ccc(-c2nc(N)nc(C)c2Oc2ccccc2OC)c(O)c1 | -13 | 37 | 15 | -2 | 85* | 17
Oc1ccccc1CN(Cc1ccco1)CC(O)COCc1ccc(Cl)cc1 (stereo unspecified) | -6 | 8 | 1 | -10 | 84* | 25
O=C(c1cnc2ccc3ccccc3c2c1)c1cc(F)ccc1O | 0 | 7 | -2 | -4 | 43 | 84*
COc1ccccc1-c1cc2nc(C)c(CCC(=O)NCc3ccc(F)cc3)c(C)n2n1 | 7 | 61* | -20 | 0 | 31 | 3
COc1cc(OC)cc(C(=O)N2CCN(c3ccc(N4CCOCC4)nn3)CC2)c1 | . | 5 | 10 | 2 | . | -5

Screening data as filed in PubChem.
